{"data": "Measurements collected from several papers", "target": "Serine/threonine-protein kinase MARK1 (MARK1, Homo sapiens, UniProt Q9P0L2)", "read-out": "enzyme activity", "action": "inhibitor", "note": "Lines come from different studies, so protocols differ."}
{"Structure (SMILES)": "Cc1ccc(C(=O)Nc2ccc(CN3CCN(C)CC3)c(C(F)(F)F)c2)cc1C#Cc1cnc2cccnn12", "tested at": "23.5 nM", "remaining activity [%]": 100}
{"Structure (SMILES)": "O=C(NCCCNc1nc(Nc2cccc(NC(=O)N3CCCC3)c2)ncc1Br)C1CCC1", "technique": "radiometric", "tested at": "1 µM", "remaining activity [%]": -6}
{"Structure (SMILES)": "CC(C)(C)c1nc2c(s1)c1nc(N)ncc1c1ccc(NS(=O)(=O)c3c(F)cccc3F)c(F)c12", "technique": "radiometric", "tested at": "1 µM", "remaining activity [%]": 90}
{"Structure (SMILES)": "CCCOc1ccc(OC)c(F)c1C(=O)c1ccc(C(=O)N[C@@H]2CNC[C@H]2NC(=O)c2ccc3[nH]ncc3c2)cc1", "tested at": "10 µM", "remaining activity [%]": 21}
{"Structure (SMILES)": "c1cc(CN2CCOCC2)cc(Nc2ncc(C3CC3)c(NCCc3c[nH]cn3)n2)c1", "technique": "radiometric", "tested at": "1 µM", "remaining activity [%]": 1}
{"Structure (SMILES)": "COc1cc(Cl)c(C(=O)N[C@@H](CN[C@H]2CC[C@@H](N)CC2)Cc2ccc(C#N)cc2)cc1-c1ccc(CN[C@H](C)c2ccc(C)cc2)o1", "tested at": "1 µM", "remaining activity [%]": 148}
{"Structure (SMILES)": "O=C(Nc1cnn(-c2csc(C(=O)NC3COC3)c2)c1)Nc1c(F)cccc1Cl", "tested at": "5 µM", "remaining activity [%]": 108}
{"Structure (SMILES)": "CCN(CC)c1ccc(C2=NNC(=O)CC2C)cc1[N+](=O)[O-] (stereo not shown)", "tested at": "10 µM", "remaining activity [%]": 102}
{"Structure (SMILES)": "COc1cc(Nc2cnc(C#N)c(O[C@H](C)CN(C)C)n2)ncc1-c1cnn(C)c1", "technique": "radiometric", "tested at": "10 µM", "remaining activity [%]": 80}
{"Structure (SMILES)": "CC(C)(C)c1nc(-c2cccc(NS(=O)(=O)c3c(F)cccc3F)c2F)c(-c2ccnc(N)n2)s1", "technique": "radiometric", "tested at": "1 µM", "remaining activity [%]": 90}
{"Structure (SMILES)": "Cc1nn(CC(F)(F)F)cc1Nc1nccc(NCCc2cnc[nH]2)n1", "technique": "radiometric", "tested at": "1 µM", "remaining activity [%]": 109}
{"Structure (SMILES)": "Cc1cnc(NC2CCOCC2)nc1-n1cnc(C(=O)NC(CN)c2cc(F)cc(Cl)c2)c1 (stereo not shown)", "technique": "radiometric", "tested at": "1 µM", "remaining activity [%]": 43}
{"Structure (SMILES)": "NS(=O)(=O)c1ccc(CNc2nc(Nc3cccc(CN4CCOCC4)c3)ncc2Br)cc1", "technique": "radiometric", "tested at": "1 µM", "remaining activity [%]": 66}
{"Structure (SMILES)": "O=C(Nc1cnn(-c2csc(C(=O)NC3COC3)c2)c1)Nc1ccccc1Cl", "tested at": "5 µM", "remaining activity [%]": 96.3}
{"Structure (SMILES)": "Oc1cccc(-c2nc(N3CCOCC3)c3oc4ncccc4c3n2)c1", "tested at": "10 µM", "remaining activity [%]": 91}
{"Structure (SMILES)": "NS(=O)(=O)c1ccc(CNc2ccnc(Nc3cccc(NC(=O)N4CCCC4)c3)n2)cc1", "technique": "radiometric", "tested at": "1 µM", "remaining activity [%]": 104}
{"Structure (SMILES)": "CC(C)(O)[C@H]1CC[C@H](Nc2ccc3ncc(-c4cccc(C(F)(F)F)c4)n3n2)CC1", "tested at": "1 µM", "remaining activity [%]": 102}
{"Structure (SMILES)": "NS(=O)(=O)c1ccc(CNc2nc(Nc3cccc(CN4CCOCC4)c3)ncc2C2CC2)cc1", "technique": "radiometric", "tested at": "1 µM", "remaining activity [%]": 100}
{"Structure (SMILES)": "Cn1c(=O)n(-c2ccc(C(C)(C)C#N)cc2)c2c3cc(-c4cnc5ccccc5c4)ccc3ncc21", "tested at": "10 µM", "remaining activity [%]": 97}
